The test system of assay [1] is A. baumannii ATCC BAA-1605 (Ab05). Description: MIC, microdilution with resazurin. In kind it is cell-based, Acinetobacter baumannii. A digest of the protocol:
(§1)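 Compounds dissolved in DMSO at 2 mg/mL. Overnight blood-agar colonies were suspended in PBS to 0.5 McFarland, then diluted in Mueller Hinton broth to about 1x10^6 cfu/mL with resazurin (1:1000 of 0.1% w/v stock). Twofold DMSO dilutions were added 1:40, giving 50 to 0.4 μg/mL at 2.5% DMSO. Incubation was 35 °C for 16-20 h. Blue/non-turbid wells counted as inhibited, pink/turbid as grown.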
(In general: In broth dilution the organism is exposed to a series of concentrations in liquid medium.)

Assay [2] deals with S. aureus ATCC 700699 (Sa99). The assay can be described thus: MIC, microdilution with resazurin. In kind it is cell-based. Conditions: Staphylococcus aureus, ATCC700699, read-out: MIC Sa99. A digest of the protocol:
as §1

Assay [3] deals with S. aureus ATCC 33592 (Sa92). Description: MIC, microdilution with resazurin. The class given is cell-based. Conditions: Staphylococcus aureus, ATCC33592, read-out: MIC Sa92. The method, boiled down:
as §1

Assay [4] deals with S. aureus BAA-2312 (Sa12). Description: MIC, microdilution with resazurin. Conditions: Staphylococcus aureus, BAA2312, read-out: MIC Sa12. In kind it is cell-based. The method, boiled down: as §1
The test system of the next assay is A. baumannii ATCC 19606. Description: Time kill assay. Conditions: 4xMIC; for time kill effect: 24 hours at 35 °C. The class given is cell-based, Acinetobacter baumannii. A digest of the protocol:
(§2)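 Growth curves by optical density set the log phase. Log-phase bacteria (about 2 h shaking in Mueller Hinton broth II) were diluted in warm broth to about 3x10^6 cfu/mL. They were exposed to compound at 4xMIC (other multiples where indicated), in triplicate, at 35 °C. Colistin (A. baumannii) or vancomycin (S. aureus) and DMSO were included. Samples at 0, 2, 4, 6, 8, 10, 12 and 24 h were counted by drop plate on blood agar (18-24 h, 35 °C). Log cfu/mL was plotted against time.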

In assay [5] the test system is A. baumannii ATCC 747 (Ab47). Description: MIC, microdilution with resazurin. The class given is cell-based, Acinetobacter baumannii. Conditions: for MIC Ab47: A. baumannii ATCC 747; for MIC: Acinetobacter baumannii, ATCC747, read-out: MIC Ab47. A digest of the protocol:
as §1

The subject of assay [6] is B. subtilis ATCC 6623 (Bs). Description: MIC, microdilution with resazurin. In kind it is cell-based, Bacillus subtilis. Conditions: Bacillus subtilis, ATCC6623, read-out: MIC Bs.
For assay [7], the system named is S. aureus ATCC 33591 (Sa91). The assay can be described thus: MIC, microdilution with resazurin. The settings on record: Staphylococcus aureus, ATCC33591, read-out: MIC Sa91. In kind it is cell-based. A digest of the protocol:
as §1

Assay [8] relates to S. aureus ATCC 25923 (Sa23). The assay can be described thus: MIC, microdilution with resazurin. In kind it is cell-based. Conditions: Staphylococcus aureus, ATCC25923, read-out: MIC Sa23. A digest of the protocol:
as §1

For assay [9], the system named is A. baumannii ATCC 19606 (type strain, Ab06). Description: MIC and MBC. The class given is cell-based, Acinetobacter baumannii. Conditions: for MIC Ab06: A. baumannii ATCC 19606 (type strain). The method, boiled down: as §1
Assay [10] has as its system S. epidermidis 700296 (Se). Description: MIC, microdilution with resazurin. In kind it is cell-based. The settings on record: Staphylococcus epidermidis, read-out: MIC Se. The method, boiled down: as §1
Assay [11] concerns S. aureus ATCC 33599 (MRSA). The assay can be described thus: BacLight membrane permeability assay. In kind it is cell-based, Staphylococcus aureus. Conditions: versus positive control vancomycin.
Assay [12] has as its system tested A. baumannii strains. Description: MIC, text summary over A. baumannii strains. The class given is cell-based, Acinetobacter baumannii. The method, boiled down:
as §1

Assay [13] has as its system A. baumannii ATCC 19606 (Ab06). The assay can be described thus: BacLight membrane permeability assay. The settings on record: Ab06, versus positive control colistin at comparable MIC. The class given is cell-based, Acinetobacter baumannii.
Assay [14] deals with tested Gram-positive bacterial strains. The assay can be described thus: MIC, text summary over tested Gram-positive strains. In kind it is cell-based.
The test system of assay [15] is human embryonic kidney cell line (HEK293). Description: Toxicity against HEK293 cell line. The settings on record: HEK293 IC50 over MIC; as high as. In kind it is cell-based.
The test system of assay [16] is S. aureus ATCC 25923 biofilm formation. Description: Biofilm inhibition assay. Conditions: 2xMIC, MIC and 0.5xMIC concentrations, 24 hours. The class given is cell-based, Staphylococcus aureus. The method, boiled down:
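Blood-agar culture was suspended in PBS (0.5 McFarland), then diluted 1:100 in yeast extract casamino acid broth (about 1x10^6 cfu/mL). Compound at 2xMIC, MIC and 0.5xMIC was added before biofilm formation, in triplicate, with broth-only and bacteria+DMSO controls. Incubation was 35 °C for 24 h. Wells were PBS-washed, dried, stained with 0.1% crystal violet, solubilised in 33% acetic acid and read at 620 nm. % inhibition = [1−(ODcompound−ODbroth)/(ODdmso−ODbroth)]×100, from mean and SD.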

For assay [17], the system named is S. aureus ATCC 25923 preformed biofilm. Description: Biofilm destruction assay. Conditions: 2xMIC. The class given is cell-based, Staphylococcus aureus. The method, boiled down: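 Biofilm was first grown in 96-well plates for 24 h at 35 °C and washed with PBS to remove unadhered cells. Fresh yeast extract casamino acid broth was added with compound at 2xMIC, MIC or 0.5xMIC, or DMSO, in triplicate, plus broth-only wells. Incubation was 35 °C for 24 h. Crystal violet was stained, solubilised and read at 620 nm. % destruction = [1−(ODcompound−ODbroth)/(ODdmso−ODbroth)]×100, from triplicate means.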

Assay [18] has as its system S. aureus ATCC 33599 (MRSA). Description: Time kill assay. The class given is cell-based, Staphylococcus aureus. The method, boiled down:
as §2

The test system of assay [19] is S. aureus ATCC 33599 (MRSA). Description: MIC and MBC. The class given is cell-based, Staphylococcus aureus. Details: MBC as multiple of the MIC: unit not given beside the values. A digest of the protocol: as §1
Where [20] appears, read: Acinetobacter baumannii, ATCC19606.
Where [21] appears, read: Acinetobacter baumannii, ATCC19606, read-out: MIC Ab06.
Where [22] appears, read: Staphylococcus aureus, ATCC33599|MRSA.

Values after ≈ are worked out from the molar mass of the structure shown. Where two headings read alike, the source gives them in different places. Some results are limits rather than exact numbers.

By MIC is commonly meant the smallest concentration in the dilution series that meets the test's criterion for growth inhibition. The term MBC denotes the lowest tested concentration that kills the bacteria rather than only halting them. For `O=C(O)c1ccc(-n2cc(/C=N/Nc3ccc(Br)cc3)c(-c3ccc4ccccc4c3)n2)cc1` [Compound 18], in [1], the “MIC Ab05” value is listed as “moderate growth inhibitor”. The minimal inhibitory concentration (MIC) in [2] stood at 0.78 µg/mL (≈ 1.53 µM); in assay [3], 3.12 µg/mL (≈ 6.11 µM); in assay [4] it was 12.5 µg/mL (≈ 24.4 µM); in assay [5] it was 6.25 µg/mL (≈ 12.2 µM); in assay [6], 6.25 µg/mL (≈ 12.2 µM); in assay [7] it was 12.5 µg/mL (≈ 24.4 µM). Also, the MIC was 6.25 µg/mL (≈ 12.2 µM) in assay [8], 1.56 µg/mL (≈ 3.05 µM) in assay [9] (setting [20]), 1.56 µg/mL (≈ 3.05 µM) in [9] (setting [21]) and 12.5 µg/mL (≈ 24.4 µM) in assay [10]. Also, in the assay on A. baumannii ATCC 19606, the “time kill effect” value is “bacteriostatic effect”. Further, the “increase in log10 cfu/mL of the bacterial population” value with A. baumannii ATCC 19606 (through 24 hours) was at most 2 fold. In [5], the “MIC Ab47” value is “moderate growth inhibitor”. The MBC in [9] (setting [20]) is 12.5 µg/mL (≈ 24.4 µM).

`O=C(O)c1ccc(-n2cc(/C=N/Nc3ccc(F)c(Cl)c3)c(-c3ccc4ccccc4c3)n2)cc1` [Compound 22]: the “membrane disruption activity, PI/SYTO-9 ratio” value in assay [11] was “more potent membrane disruption activity than vancomycin”. Moreover, in assay [12], the “activity against A. baumannii strains” value is given as “moderate growth inhibitor”. The MIC in assay [2] amounted to 0.78 µg/mL (≈ 1.61 µM); in [3], 1.56 µg/mL (≈ 3.22 µM); in [4] it was 3.12 µg/mL (≈ 6.44 µM); in [5] it was 12.5 µg/mL (≈ 25.8 µM); in assay [6], 6.25 µg/mL (≈ 12.9 µM); in assay [7] it was 6.25 µg/mL (≈ 12.9 µM). Moreover, the MIC in assay [8] was 3.12 µg/mL (≈ 6.44 µM); in [9] (setting [20]), 6.25 µg/mL (≈ 12.9 µM); in assay [9] (setting [21]), 6.25 µg/mL (≈ 12.9 µM); in [10], 3.12 µg/mL (≈ 6.44 µM). Also, the “membrane disrupting ability, PI/SYTO-9 ratio” value in [13] is given as “better membrane disrupting ability”. This molecule returned an MBC in assay [9] (setting [20]) of 50 µg/mL (≈ 103 µM). The “antimicrobial activity against the tested strains” value (“antimicrobial activity” for short) in assay [14] was “potent inhibitors of tested Gram-positive strains”.

With `O=C(O)c1ccc(-n2cc(/C=N/Nc3cc(F)ccc3F)c(-c3ccc4ccccc4c3)n2)cc1` [Compound 19], in [11], the “membrane disruption activity, PI/SYTO-9 ratio” value is on record as “more potent membrane disruption activity than vancomycin”. Further, the “selectivity factor (IC50/MIC)” value in assay [15] is given as at most 48.7. Further, the minimal inhibitory concentration (MIC) was 0.78 µg/mL (≈ 1.67 µM) in assay [2]; 1.56 µg/mL (≈ 3.33 µM) in [3]; 3.12 µg/mL (≈ 6.67 µM) in [4]; over 50 µg/mL in [5]; 3.12 µg/mL (≈ 6.67 µM) in assay [6]; 3.12 µg/mL (≈ 6.67 µM) in assay [7]. Also, the figures for the MIC in assay [8], in assay [9] (setting [21]) and in assay [10] were 1.56 µg/mL (≈ 3.33 µM), over 50 µg/mL and 3.12 µg/mL (≈ 6.67 µM), respectively. In addition, the “inhibition of biofilm formation” value in assay [16] was “most effective compound”. In addition, the “destruction of preformed biofilm” value in assay [17] was “potent activity”. Moreover, the “antimicrobial activity” value in [14] was “enhanced activity against all the tested strains”.

As for `O=C(O)c1ccc(-n2cc(/C=N/Nc3cccc(Br)c3)c(-c3ccc4ccccc4c3)n2)cc1` [Compound 17], in assay [1], the “MIC Ab05” value is reported as “did not inhibit the growth”. In addition, the MIC was 1.56 µg/mL (≈ 3.05 µM) in [2]; 1.56 µg/mL (≈ 3.05 µM) in assay [3]; 6.25 µg/mL (≈ 12.2 µM) in assay [4]; over 50 µg/mL in assay [5]; 3.12 µg/mL (≈ 6.11 µM) in assay [6]; 6.25 µg/mL (≈ 12.2 µM) in assay [7]. For the same molecule, the MIC in assay [8] was 6.25 µg/mL (≈ 12.2 µM); in [9] (setting [21]), 12.5 µg/mL (≈ 24.4 µM); in [10] it was 6.25 µg/mL (≈ 12.2 µM). The “MIC Ab47” value in [5] is recorded as “did not inhibit the growth”. Besides, in [9], the “MIC Ab06” value was “moderately inhibited the growth”.

On to colistin [reference compound], for which the “MIC Ab05” value in assay [1] was determined as 3.125 µg/mL. Further, in the assay with A. baumannii ATCC 19606, the “time to completely kill the starting population” value is at most 4 h and the “time kill effect” value is “immediate bactericidal effect”. Further, the “MIC Ab47” value in [5] came out at 1.56 µg/mL. Further, in assay [9], the “MIC Ab06” value was 3.125 µg/mL. The molecule further yielded a minimum inhibitory concentration (MIC) in assay [9] (A. baumannii ATCC 19606, Table 2) of 3.125 µg/mL. Besides, in assay [9] (A. baumannii ATCC 19606, concentration killing 99.9% or greater), the MBC was determined as 6.25 µg/mL.

For `O=C(O)c1ccc(-n2cc(/C=N/Nc3ccc(Cl)cc3Cl)c(-c3ccc4ccccc4c3)n2)cc1` [Compound 20], in assay [11], the “membrane disruption activity, PI/SYTO-9 ratio” value is “more potent membrane disruption activity than vancomycin”. The “selectivity factor (IC50/MIC)” value in assay [15] is at most 48.7. Further, the MIC is 0.78 µg/mL (≈ 1.56 µM) in [2]; 0.78 µg/mL (≈ 1.56 µM) in [3]; 3.12 µg/mL (≈ 6.23 µM) in [4]; over 50 µg/mL in [5]; 3.12 µg/mL (≈ 6.23 µM) in assay [6]; 6.25 µg/mL (≈ 12.5 µM) in assay [7]. For the same molecule, the MIC was 3.12 µg/mL (≈ 6.23 µM) in assay [8], over 50 µg/mL in [9] (setting [21]), 0.78 µg/mL (≈ 1.56 µM) in [19] (setting [22]) and 3.12 µg/mL (≈ 6.23 µM) in [10]. Besides, the “time kill effect” value in assay [18] (4xMIC, 24 hours at 35 °C) is recorded as “mild bactericidal effect”; in assay [18] (8xMIC), “strongly bactericidal”. Also, the “time to kill all bacteria” value in assay [18] (8xMIC) was at most 4 h. The “antimicrobial activity” value in assay [14] was “enhanced activity against all the tested strains”. Further, in [19] (S. aureus ATCC 33599 (MRSA)), the “MBC as multiple of the MIC” value is given as 8. The MBC in assay [19] (setting [22]) worked out at 6.25 µg/mL (≈ 12.5 µM).

These data come from paper PMC7655718 (The Journal of antibiotics, 2020).
